Assay outcomes (PubChem BioAssay)
In the library only some 2.7% were active in any assay of this set; here they are far more common.
ASAP1 GAP inh: inhibitors of human ASAP1 ArfGAP activity; Q9ULH1; 360,000 compounds, 0.19% hits; ASAP1-stimulated ARF1 GTP hydrolysis, GDP FP detection; inhibition, % at 16.5 µM; in the data active = inhibition above about 25%;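 note: 0% = vehicle with enzyme and substrate and 100% = no enzyme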
PAFAH1B3 FP inh: inhibitors of human PAFAH1B3; recombinant PAFAH1B3, FP-rhodamine probe, fluorescence polarization; 340,000 compounds, 0.28% hits; Q15102; inhibition, % at 3.39 µM;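 active = inhibition above the screen-wide average of all tested compounds plus 3 SD, cut at about 25% in these data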;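 note: 0% = enzyme with DMSO only and 100% = wells lacking PAFAH1B3 protein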
PAFAH1B2 inh: PAFAH1B2 (human) inhibition. recombinant PAFAH1B2, FP-rhodamine activity probe, fluorescence polarization. inhibition, % at 3.39 µM. 340,000 compounds, 1.2% hits;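 active = inhibition above the mean of all tested compounds plus 3 SD, cut at about 24% in these data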;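 note: 0% = enzyme with DMSO and 100% = wells lacking PAFAH1B2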
Target sequence (P68402 whole entry, looked up): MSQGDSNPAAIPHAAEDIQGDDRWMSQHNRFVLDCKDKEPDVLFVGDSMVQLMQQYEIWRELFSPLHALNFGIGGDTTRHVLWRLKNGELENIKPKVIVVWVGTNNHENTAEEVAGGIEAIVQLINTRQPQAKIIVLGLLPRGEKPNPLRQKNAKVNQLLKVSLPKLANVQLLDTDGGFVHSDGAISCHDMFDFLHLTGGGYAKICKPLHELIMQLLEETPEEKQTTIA
pPAFAH FP inh: inhibitors of human plasma PAF acetylhydrolase (pPAFAH); Q13093; recombinant pPAFAH, FP-rhodamine probe fluorescence polarization; inhibition, % at 3.39 µM; 330,000 compounds, 1.5% hits;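 active = inhibition above the mean inhibition across the screen plus 3 SD, cut at about 25% in these data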;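 note: inhibitors block binding of the rhodamine activity-based probe so polarization drops; 0% = enzyme with DMSO and 100% = wells lacking pPAFAH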
ARFGAP1 inh: inhibits rat ARF GTPase activating protein 1. Q62848. Arfgap1-stimulated ARF1 GTP hydrolysis, GDP FP detection. inhibition, % at 16.5 µM. 360,000 compounds, 0.26% hits. AID 651572;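 active = inhibition above a per-plate limit, mean inhibition of low control wells plus 3 SD, cut at about 25% in these data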;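 note: 0% = DMSO wells with enzyme and 100% = wells lacking Arfgap1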
Target sequence (Q62848 1-136 limits assumed): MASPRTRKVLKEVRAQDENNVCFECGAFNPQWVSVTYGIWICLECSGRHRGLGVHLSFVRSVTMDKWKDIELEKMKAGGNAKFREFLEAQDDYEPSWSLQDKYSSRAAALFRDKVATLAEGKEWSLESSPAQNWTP
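Repeats: one replicate per compound; assay system: rat Arfgap1 catalytic domain, aa 1-136; times: enzyme reaction 120 min at 25 °C after 20 min preincubation; detection: FP of antibody-bound GDP Alexa 633 tracer, ex 620/em 688 nm; benchmarks: high control wells lacking Arfgap1, low control full reaction with DMSO; reagent: human ARF1(Δ1-17)-GTP substrate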
PAFAH2 inh: PAFAH2 (human) inhibition | AID 492956 | recombinant PAFAH2, FP-rhodamine activity probe, fluorescence polarization | 340,000 compounds, 0.99% hits | Q99487 | inhibition, % at 3.39 µM;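 active = inhibition above the mean over all tested compounds plus 3 SD, cut at about 30% in these data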;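 note: inhibitors block probe labeling of enzyme so polarization drops; 0% = enzyme with DMSO and 100% = wells lacking PAFAH2 protein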
ASAP1 GAP conf: ASAP1 inhibition confirmed. shares compounds with ASAP1 GAP inh. ASAP1-stimulated Arf1 GTPase, GDP fluorescence polarization. inhibition, % at 16.5 µM. 620 compounds, 37% hits;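 active = mean inhibition over triplicates exceeds the hit threshold derived for the earlier primary screening run, cut at about 25% in these data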
Active calls of the source: *; · = no result shown.

SMILES	ASAP1 GAP inh	PAFAH1B3 FP inh	PAFAH1B2 inh	pPAFAH FP inh	ARFGAP1 inh	PAFAH2 inh	ASAP1 GAP conf
CCCCn1c(N)c(N(CC(C)C)C(=O)c2ccc(S(=O)(=O)N3CCCCCC3)cc2)c(=O)[nH]c1=O	6	6	7	2	16	0	·
O=c1c2ccccc2nc(/C=C/c2cc(Br)ccc2O)n1CCO	27*	6	0	0	4	0	9
CC(C)c1ccc(OCC(=O)Nc2ccc(S(=O)(=O)Nc3ccccn3)cc2)cc1	25*	-7	1	-4	4	-13	-4
CN(C)c1ccc(/C=C/c2ccc3c4ccccc4ccc3[n+]2-c2ccccc2)cc1	86*	-21	-18	·	123*	-34	95*
COc1ccc(Cn2ccnc2SCC(=O)Nc2ccccc2OC)cc1	26*	13	-5	2	-4	-5	10
CC1(c2ccccc2)NC(=O)N(CCN2C(=O)c3ccccc3C2=O)C1=O (stereo not drawn)	25*	3	3	1	12	2	6
COc1ccc(C(=O)NC(C)c2ccc(-n3ccnc3)cc2)cc1[N+](=O)[O-] (stereo not drawn)	25*	-3	1	-3	-4	-12	12
O=C(c1cc(COc2ccc(F)cc2Cl)on1)N1CCN(C2CCCCC2)C(=O)C1	10	0	-1	4	8	0	·
Cc1c(C(=O)N/N=C/c2ccc(O)cc2)sc(=S)n1C	15	8	1	-2	24	7	·
C=CCNC(=O)c1onc(CSc2ccc(F)c(F)c2)c1C(=O)O	-11	6	10	5	-3	20	·
C=CCn1c(SCC(=O)c2cccs2)nnc1-c1cccc(OC)c1	-13	-9	-3	10	-9	-3	·
COc1ccc(OC)c(CN(CC(F)(F)F)S(=O)(=O)c2ccccc2Br)c1	-4	·	·	·	-4	·	·
CCc1cccc2c(C(=O)CN3C(=O)NC(C)(c4cccc5ccccc45)C3=O)c[nH]c12 (stereo not drawn)	32*	-15	-9	-10	14	-33	28*
COc1ccc(C)cc1Nc1n[n+](-c2ccccc2)c(-c2ccc(OC)c(OC)c2OC)s1	5	11	-1	10	6	6	·
CC1(C)CN(C(Cc2ccccc2)C(N)=O)C1=O (stereo not drawn)	-8	0	5	4	-1	2	·
COc1ccc(Cl)cc1NC(=O)CC1CCCC1	19	1	4	-2	-9	6	·
CCCCNC(=O)NC(C(=O)OC)C12CC3CC(CC(C3)C1)C2 (stereo not drawn)	30*	3	6	-2	13	-1	-4
CC1CC1C(=O)OCC(=O)NC(=O)c1ccc(C(C)(C)C)cc1 (stereo not drawn)	-1	9	3	2	7	3	·
O=C(COC(=O)C1CCC1)Nc1ccc(OC(F)F)cc1	-3	-3	4	-1	-11	16	·
CCOc1ccc(NC(=S)NC(=O)/C=C/c2ccc(OC)c(OC)c2)c([N+](=O)[O-])c1	35*	5	2	-6	-17	3	20
CCCCOC(=O)Sc1nc2ccccc2o1	25*	8	-1	3	-1	-6	-1
Oc1ccc(Nc2nc(-c3ccc4ccccc4c3)cs2)cc1	6	19	6	0	19	-4	·
N/C(=N\OC(=O)c1cccc2ccccc12)c1cccc([N+](=O)[O-])c1	28*	-6	-5	6	18	-14	57*
CC(C)(C)OC(=O)N1CCC2CCN(CCc3ccccc3)CC21 (stereo not drawn)	-6	·	·	·	-5	·	·
COc1ccc(C(=O)Nc2cccc(-c3cc4ccccc4oc3=O)c2)cc1[N+](=O)[O-]	27*	-20	-11	8	24	-6	72*
COc1cccc(C2NC(=S)NC(C)=C2C(C)=O)c1 (stereo not drawn)	-11	·	·	·	-6	·	·
